Reference: ChEMBL document CHEMBL3351774, “Inhibitory activities of propolis and its promising component, caffeic acid phenethyl ester, against amyloidogenesis of human transthyretin” (J Med Chem, 2014)
Calls of active or inactive are those of the source. The calls are words filed in the database; no cut-off is given here.

Legend:
[1] = tested on: Transthyretin (Homo sapiens), P02766 [V50M]; test: Competitive binding to TTR V30M mutant (unknown origin) expressed in Escherichia coli at 1 to 80 uM by fluorescence assay
Summary of the method: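 Thioflavin T competition check: preformed V30M fibrils (10 μM V30M with 66.8 μM thioflavin T, 37 °C, 72 h) were mixed with compounds at 0−80 μM final, with 20 μM thioflavin T and 200 mM Tris-HCl pH 8.0 final. Emission 460−700 nm was recorded with excitation at 440 nm.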

[2] = biological target: Transthyretin (Homo sapiens, UniProt P02766, V50M); test: (§1) Inhibition of TTR V30M mutant (unknown origin) expressed in Escherichia coli assessed as inhibition of amyloid fibril formation by fluorescence assay
Summary of the method: (§2)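 Compounds were tested at 2.5−80 μM with at least four concentrations. EC50 came from a four-parameter logistic least-squares fit. Standard deviations and p values were taken from triplicate experiments.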

[3] = tested on: Transthyretin (Homo sapiens), P02766 [V50M]; test: Displacement of ANS from TTR V30M mutant (unknown origin) expressed in Escherichia coli at 1 to 50 uM after 5 mins by fluorescence assay
Summary of the method: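 ANS displacement on 2 μM Ni-NTA-purified V30M in 50 mM Tris-HCl pH 7.4, 150 mM NaCl at 298 K. ANS and compound were added in sequence, stirred and equilibrated 5 min. Dilution stayed below 0.4%. Emission 400−540 nm was read with excitation at 280 nm.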

[4] = tested on: Transthyretin (Homo sapiens), P02766 [V50M]; test: Inhibition of TTR V30M mutant (unknown origin) expressed in Escherichia coli assessed as inhibition of amyloid fibril formation at 20 uM by fluorescence assay
Summary of the method: as §2, with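 “Acid-mediated aggregation of 10 μM Ni-NTA-purified V30M, read by thioflavin T fluorescence at 484 nm (excitation 440 nm). Compounds” for “Compounds”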

[5] = tested on: Transthyretin (Homo sapiens), P02766 [V50M]; test: Inhibition of acid-mediated dissociation of TTR V30M mutant (unknown origin) expressed in Escherichia coli after 30 mins by SDS-PAGE
Summary of the method: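 V30M in 20 mM Tris-Cl pH 8.0, 150 mM NaCl was preincubated with compound (ethanol stock) for 30 min at room temperature. Four volumes of 0.1 M sodium acetate pH 4.5 were then added, and the sample was held at 310 K for 8 days (7.3 μM protein; compound 7.3 or 36.5 μM final). Glutaraldehyde cross-linking ran 5 min and was stopped with borohydride. Bands were resolved by 15% SDS-PAGE and silver-stained.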

[6] = tested on: Transthyretin (Homo sapiens), P02766 [V50M]; test: Inhibition of TTR V30M mutant (unknown origin) expressed in Escherichia coli assessed as inhibition of amyloid fibril formation at 5 uM by fluorescence assay
Summary of the method: as §2, with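 “Acid-mediated aggregation of 10 μM Ni-NTA-purified V30M, read by thioflavin T fluorescence at 484 nm (excitation 440 nm). Compounds” for “Compounds”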

[7] = tested on: Transthyretin (Homo sapiens), P02766 [V50M]; test: Inhibition of TTR V30M mutant (unknown origin) expressed in Escherichia coli assessed as inhibition of amyloid fibril formation at 80 uM by fluorescence assay
Summary of the method: as §2, with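 “Acid-mediated aggregation of 10 μM Ni-NTA-purified V30M, read by thioflavin T fluorescence at 484 nm (excitation 440 nm). Compounds” for “Compounds”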

[8] = tested on: Transthyretin (Homo sapiens), P02766 [V50M]; test: Inhibition of TTR V30M mutant (unknown origin) expressed in Escherichia coli assessed as inhibition of amyloid fibril formation at 40 uM by fluorescence assay
Summary of the method: as §2, with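 “Acid-mediated aggregation of 10 μM Ni-NTA-purified V30M, read by thioflavin T fluorescence at 484 nm (excitation 440 nm). Compounds” for “Compounds”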

[9] = tested on: Transthyretin (Homo sapiens), P02766 [V50M]; test: Inhibition of TTR V30M mutant (unknown origin) expressed in Escherichia coli assessed as inhibition of amyloid fibril formation at 10 uM by fluorescence assay
Summary of the method: as §2, with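 “Acid-mediated aggregation of 10 μM Ni-NTA-purified V30M, read by thioflavin T fluorescence at 484 nm (excitation 440 nm). Compounds” for “Compounds”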

[10] = tested on: Transthyretin (Homo sapiens), P02766 [V50M]; test: as §1; summary of the method: as §2
[11] = biological target: Transthyretin (Homo sapiens, UniProt P02766, L75P); test: Inhibition of TTR L55P mutant (unknown origin) expressed in Escherichia coli assessed as inhibition of amyloid fibril formation by fluorescence assay
[12] = biological target: Transthyretin (Homo sapiens, UniProt P02766, I104T); test: Inhibition of TTR I84T mutant (unknown origin) expressed in Escherichia coli assessed as inhibition of amyloid fibril formation by fluorescence assay

| SMILES | Activity [1] | EC50 ([2]; read-out: EC50) | inhibition [4] | further results |
| --- | --- | --- | --- | --- |
| COc1ccc(/C=C/C(=O)OCCc2ccccc2)cc1O | inactive | 11 µM | – | – |
| COc1ccc(/C=C/C(=O)OCCc2ccccc2)cc1OC | inactive | 58 µM | – | – |
| COc1cc(/C=C/C(=O)OCCc2ccccc2)ccc1O | inactive | 7.9 µM | < 20% | Activity [3]: Active; inhibition [5]: Dose-dependent effect |
| COc1ccc(CC(C)C(C)Cc2ccc(OC)c(OC)c2)cc1OC (stereo not drawn) | – | – | < 20% | EC50 [2]: Not Active |
| CCCCCCCCOC(=O)/C=C/c1ccc(O)c(O)c1 | – | – | 47% | inhibition [6]: 27%; inhibition [7]: 53%; inhibition [8]: 49%; inhibition [9]: 44% |
| COc1cc(CNC(=O)CCCC/C=C/C(C)C)ccc1O | – | – | < 20% | – |
| COc1cc(C[C@H]2COC(=O)[C@@H]2Cc2ccc(O)c(OC)c2)ccc1O | – | – | < 12% | – |
| O=C(/C=C/c1ccc(O)c(O)c1)O[C@@H]1C[C@](O)(C(=O)O)C[C@@H](O)[C@H]1O | – | – | – | inhibition [10]: inactive |
| O=C(/C=C/c1ccccc1)OCCc1ccccc1 | – | – | – | inhibition [10]: inactive |
| O=C(O)c1cc(-c2ccc(F)cc2F)ccc1O | – | – | < 20% | – |
| O=C1OC[C@H](Cc2cccc(O)c2)[C@H]1Cc1cccc(O)c1 | – | – | < 20% | – |
| OC[C@H](Cc1cccc(O)c1)[C@H](CO)Cc1cccc(O)c1 | – | – | < 20% | – |
| c1cc2c(cc1[C@H]1OC[C@H]3[C@@H]1CO[C@@H]3c1ccc3c(c1)OCO3)OCO2 | – | – | < 20% | – |
| O=C(/C=C/c1ccc(O)c(O)c1)OCc1ccccc1 [BENZYL CAFFEATE] | Active | 16 µM | – | – |
| O=C(/C=C/c1ccc(O)c(O)c1)OCCc1ccccc1 [CAFFEIC ACID PHENETHYL ESTER] | inactive | 8.6 µM | < 20% | Activity [3]: Active |
| O=C(O)/C=C/c1ccc(O)c(O)c1 [CAFFEIC ACID] | inactive | 97 µM | – | – |
| COc1cc(CC(C)C(C)Cc2ccc(O)c(OC)c2)ccc1O (stereo not drawn) [DIHYDROGUAIARETIC ACID] | inactive | 6.3 µM | < 20% | Activity [3]: Active |
| CCOC(=O)/C=C/c1ccc(O)c(O)c1 [ETHYL CAFFEATE] | inactive | 23 µM | < 20% | Activity [3]: Active |
| COC(=O)/C=C/c1ccc(O)c(O)c1 [METHYLCAFFEATE] | inactive | 67 µM | – | – |
| CC(Cc1ccc(O)c(O)c1)C(C)Cc1ccc(O)c(O)c1 (stereo not drawn) [NORDIHYDROGUAIARETIC ACID] | inactive | 7.3 µM | < 20% | Activity [3]: Active; EC50 [11]: 12.6 µM; EC50 [12]: 8.5 µM |
| CC(C)=CCOC(=O)/C=C/c1ccc(O)c(O)c1 [PRENYL CAFFEATE] | inactive | 21 µM | < 20% | – |
| O=C(/C=C/c1ccc(O)c(O)c1)O[C@H](Cc1ccc(O)c(O)c1)C(=O)O [ROSMARINIC ACID] | inactive | 8.6 µM | – | – |
